These results are taken from ChEMBL document CHEMBL2034927, “Design, synthesis, anti-HIV evaluation and molecular modeling of piperidine-linked amino-triazine derivatives as potent non-nucleoside reverse transcriptase inhibitors” (Bioorg Med Chem, 2012).

Data set [1] relates to Human immunodeficiency virus 1. Put plainly: Antiviral activity against HIV1 3B infected in human MT4 cells assessed as inhibition of virus-induced cytopathic effect after 5 days by MTT assay. In kind it is functional, organism-based. To be noted: Human immunodeficiency virus 1, 3B, MT4, 120 h. In outline:
(§1)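 MT-4 cells spun 5 min at 1000 rpm, resuspended at 6 × 10⁵ cells/mL, then infected with HIV-1 IIIB or HIV-2 ROD at 100–300 CCID50. Test compounds were added as serial fivefold dilutions. After 5 days, viability was read by MTT reduction at 540 and 690 nm, using the median OD of three wells. EC50 is the concentration giving 50% protection against virus-induced cytotoxicity.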
(Protection from cytopathic effect is a common read-out in antiviral testing.)

The subject of data set [2] is Human immunodeficiency virus 2. The experiment in a line: Antiviral activity against HIV2 ROD infected in human MT4 cells assessed as inhibition of virus-induced cytopathic effect after 5 days by MTT assay. It is filed as functional, organism-based. The note with it: Human immunodeficiency virus 2, ISOLATE ROD, MT4, 120 h. In a few lines: as §1
The nature of data set [3]: Cytotoxicity against human MT4 cells after 5 days by MTT assay. In kind it is cell-based. In a few lines:
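MT-4 cells at 6 × 10⁵ cells/mL were mock-infected with culture medium and exposed to serial fivefold dilutions of compound. After 5 days, viability was measured by MTT reduction at 540 and 690 nm, using the median OD of three wells. CC50 is the concentration reducing OD540 of the mock-infected control by 50%.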
In general terms: Tetrazolium dyes change colour on reduction, which living cells bring about.

Data set [4] can be described thus: Selectivity index, ratio of CC50 for human MT4 cells to EC50 for wild type HIV1 3B. In kind it is toxicity, cell-based. The note with it: read-out: Ratio CC50/EC50. In a few lines:
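HIV-1 IIIB stock at 100–300 CCID50 was added to MT-4 cells at 6 × 10⁵ cells/mL, with serial fivefold compound dilutions and mock-infected wells run in parallel. Viability was read by MTT at 540 and 690 nm after 5 days, using the median OD of three wells. EC50 is 50% protection from HIV-induced cytotoxicity, and CC50 is a 50% reduction of mock-infected OD540. SI is CC50/EC50.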

Data set [5] has as its system Human immunodeficiency virus 1. The experiment in a line: Antiviral activity against HIV1 RES056 harboring reverse transcriptase K103N/Y181C mutant infected in human MT4 cells assessed as inhibition of virus-induced cytopathic effect after 5 days by MTT assay. It is filed as functional, organism-based. The note with it: Human immunodeficiency virus 1, RES056, MT4, 120 h. In outline: (§2)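 MT-4 cells at 6 × 10⁵ cells/mL were infected with the double mutant HIV-1 RES056 (K103N+Y181C), with serial fivefold compound dilutions. After 5 days, viability was read by MTT at 540 and 690 nm, using the median OD of three wells. EC50 is 50% protection against virus-induced cytotoxicity, and CC50 is a 50% drop in OD540 of mock-infected cells. Fold resistance is the RES056 EC50 divided by the IIIB EC50.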

Data set [6] is described as follows: Selectivity index, ratio of CC50 for human MT4 cells to EC50 for HIV1 RES056 harboring reverse transcriptase K103N/Y181C RT mutant. It is filed as toxicity, cell-based. To be noted: read-out: Ratio CC50/EC50.
The test system of data set [7] is Human immunodeficiency virus 1. The experiment in a line: Fold resistance, ratio of EC50 for HIV1 RES056 harboring reverse transcriptase K103N/Y181C RT mutant to EC50 for wild type HIV1 3B. In kind it is functional. In a few lines: as §2

What is called EC50 is the concentration that produces a half-maximal response. For orientation: CC50 means the concentration at which the toxic effect on the cells reaches its halfway point. The low end stands for harm at low concentration, the high end for better tolerance by the cells. For `Cc1cc(C)c(Nc2nc(N)nc(NC3CCN(Cc4ccncc4)CC3)n2)c(C)c1`, the EC50 in data set [1] was 0.0049 µM; in data set [2], > 20.1 µM; in data set [5], 0.97 µM. In data set [3], this molecule showed a 50% cytotoxic concentration (CC50) at 120 h of 20.1 µM. Also, the selectivity ratio turned out to be 4110 in data set [4] and 21 in data set [6]. Moreover, in data set [7], the “Ratio EC50” value amounted to 198.8.
As to `CCOC(=O)c1ccc(CN2CCC(Nc3nc(N)nc(Nc4c(C)cc(C)cc4C)n3)CC2)cc1`, the figures for the EC50 in data set [1], in data set [2] and in data set [5] were 0.0116 µM, > 5.91 µM and > 5.91 µM, respectively. The molecule further came in with a CC50 at 120 h in data set [3] of 5.91 µM. The values for the selectivity ratio in data set [4] and in data set [6] were 512 and < 1, respectively. The “Ratio EC50” value in data set [7] is reported as >511.6.
In the case of `Cc1cc(C)c(Nc2nc(N)nc(NC3CCN(Cc4ccc(C(N)=O)cc4)CC3)n2)c(C)c1`, the half-maximal effective concentration (EC50) in data set [1] is 0.0204 µM; in data set [2], > 74.4 µM; in data set [5], 3.33 µM. The molecule also came in with a CC50 at 120 h in data set [3] of 74.4 µM. Also, the figures for the selectivity ratio in data set [4] and in data set [6] were 3640 and 22, respectively. In addition, the “Ratio EC50” value in data set [7] stood at 162.8.
